Results published in ChEMBL document CHEMBL1146324, “Discovery of (Z)-2-phenyl-3-(1H-pyrrol-2-yl)acrylonitrile derivatives active against Haemonchus contortus and Ctenocephalides felis (cat flea)” (2007).
Activity calls are given as the source filed them. The calls are words filed in the database; no cut-off is given here.

Assays:
Haemonchus contortus [1] = assay: Parasiticidal activity against Haemonchus contortus McMaster; assay type: functional
Procedure, shortened: (§1)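 Larval development assay with Haemonchus contortus larvae. The endpoint was LD99, and the assay was performed by an external screening contractor.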

Ctenocephalides felis [2] = assay: Parasiticidal activity against Ctenocephalides felis after 24 hrs; assay type: functional; design: concentration or dose not given beside the values
Procedure, shortened: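 Single-dose in vitro cat flea assay: compound in acetone (0.5 mL) coated on the base of four 100 mL flasks at 1.26 µg/cm². Flasks held at 25 ± 1 °C and 75 ± 5% humidity for 24 h. Dead fleas counted per flask, and pooled data expressed as percent mortality.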

Ctenocephalides felis [3] = assay: Parasiticidal activity against Ctenocephalides felis; assay type: functional
Ctenocephalides felis [4] = assay: Parasiticidal activity against Ctenocephalides felis after 8 hrs; assay type: functional
Procedure, shortened: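 Cat flea contact assay: compound applied in acetone to the base of four flasks at 1.26 µg/cm², held at 25 ± 1 °C and 75 ± 5% humidity. Dead fleas counted at 8 h, and pooled counts converted to percent mortality.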

[5] = system: Trichostrongylus colubriformis; assay: Parasiticidal activity against Trichostrongylus colubriformis; assay type: functional
Haemonchus contortus [6] = assay: Parasiticidal activity against avermectin-resistant Haemonchus contortus CAVR; assay type: functional; procedure, shortened: as §1
Haemonchus contortus [7] = assay: Parasiticidal activity against levamisole-resistant Haemonchus contortus Lawes; assay type: functional; procedure, shortened: as §1
Saccharomyces cerevisiae = assay: Parasiticide activity against Saccharomyces cerevisiae; assay type: functional, organism-based
Haemonchus contortus [8] = assay: Parasiticidal activity against benzimidazole-resistant Haemonchus contortus Lawes; assay type: functional; procedure, shortened: as §1
[9] = system: Teladorsagia circumcincta; assay: Parasiticidal activity against Ostertagia circumcincta McMaster; assay type: functional
[10] = Cytotoxicity against mouse NS1 cells; assay type: functional
Bacillus subtilis = assay: Parasiticidal activity against Bacillus subtilis; assay type: functional

Compound | LD99 (Haemonchus contortus [1]) | Activity (Ctenocephalides felis [2]) | further results
N#C/C(=C\c1cc(Br)c[nH]1)c1cccc(F)c1 | 38 µM | 18% | 
N#C/C(=C\c1ccc[nH]1)c1ccccc1C(F)(F)F |  | 14% | 
N#C/C(=C\c1ccc[nH]1)c1ccccc1F | 12 µM | 92% | LC50 (Ctenocephalides felis [3]): 0.59 ug/sq.cm
N#C/C(=C\c1cccn1Cc1ccccc1)c1ccc(Cl)cc1 | 44 µM | 3% | 
N#C/C(=C\c1ccc[nH]1)c1ccc(F)cc1F | 11 µM | 5% | 
CN(C)C(=S)n1cccc1/C=C(\C#N)c1ccc(Cl)cc1 | 32 µM | 19% | 
Cc1ccc(S(=O)(=O)n2cccc2/C=C(\C#N)c2ccc(Cl)cc2)cc1 | 31 µM | 0% | 
N#C/C(=C\c1ccc[nH]1)c1ccc(Cl)cc1Cl | 11 µM | 8% | 
CC(C)(C)OC(=O)n1cccc1/C=C(\C#N)c1ccc(Cl)cc1 | 11 µM | 9% | 
N#C/C(=C\c1ccc[nH]1)c1ccc(C#N)cc1 | 46 µM | 44% | 
N#C/C(=C\c1ccc[nH]1)c1ccc(Cl)cc1F | 10 µM | 5% | 
CCc1ccc(/C(C#N)=C/c2ccc[nH]2)cc1 | 4 µM | 58% | 
CC(C)=CCn1cccc1/C=C(\C#N)c1ccc(Cl)cc1 | >51 µM | 0% | 
CCOCn1cccc1/C=C(\C#N)c1ccc(Cl)cc1 | 19 µM |  | Activity (Ctenocephalides felis [4]): 6%
N#C/C(=C\c1cc(Cl)c(Cl)[nH]1)c1ccc(Cl)cc1 | 10 µM | 15% | 
N#C/C(=C\c1ccc[nH]1)c1ccc(F)cc1 | 2 µM | 78% | LC50 (Ctenocephalides felis [3]): 0.3 ug/sq.cm
CC(C)c1ccc(/C(C#N)=C/c2ccc[nH]2)cc1 |  | 100% | LC50 (Ctenocephalides felis [3]): 1.32 ug/sq.cm
N#C/C(=C\c1ccc[nH]1)c1ccccc1C#N | >68 µM | 11% | 
N#C/C(=C\c1ccc[nH]1)c1ccc(Cl)cc1 | 1.8 µM |  | Activity (Ctenocephalides felis [4]): 95%; LC50 (Ctenocephalides felis [3]): 0.17 ug/sq.cm
N#C/C(=C\c1ccc[nH]1)c1ccccc1Cl | 12 µM | 19% | 
N#C/C(=C\c1ccc[nH]1)c1ccc(Cl)c(Cl)c1 | 2.9 µM | 41% | 

Compound | LD99 (Haemonchus contortus [1]) | Activity (Ctenocephalides felis [2]) | further results
Cc1ccccc1/C(C#N)=C/c1ccc[nH]1 | 18 µM | 100% | LC50 (Ctenocephalides felis [3]): 0.08 ug/sq.cm
N#C/C(=C\c1ccc[nH]1)c1ccccc1 | 2.4 µM | 98% | LC50 (Ctenocephalides felis [3]): 0.26 ug/sq.cm
COc1ccc(/C(C#N)=C/c2ccc[nH]2)cc1 | 6.7 µM | 31% | 
CC(C)(C)c1ccc(/C(C#N)=C/c2ccc[nH]2)cc1 | 13 µM | 87% | LC50 (Ctenocephalides felis [3]): 0.48 ug/sq.cm
N#C/C(=C\c1ccc[nH]1)c1cc(C(F)(F)F)cc(C(F)(F)F)c1 | >45 µM | 27% | 
N#C/C(=C\c1ccc[nH]1)c1c(F)cccc1Cl | >61 µM | 7% | 
Cc1ccc(/C(C#N)=C/c2ccc[nH]2)cc1 | 4.5 µM | 69% | 
N#C/C(=C\c1ccc[nH]1)c1cccc(C(F)(F)F)c1 | 3.6 µM | 56% | LC50 (Ctenocephalides felis [3]): 9.9 ug/sq.cm
N#C/C(=C\c1ccc[nH]1)c1ccc(C(F)(F)F)cc1 | 3.1 µM | 20% | 
N#C/C(=C\c1ccc[nH]1)c1ccc(I)cc1 | 2.2 µM | 14% | 
N#C/C(=C\c1ccc[nH]1)c1ccc(-c2ccccc2)cc1 | 28 µM | 46% | 
Cc1cc(C(C#N)c2ccc(Cl)cc2)c(Cl)cc1NC(=O)c1cc(I)cc(I)c1O (stereo unspecified) [CLOSANTEL] | 9.4 µM |  | 
N#C/C(=C\c1cc(Br)c[nH]1)c1ccc(C(F)(F)F)cc1 | >44 µM | 15% | 
N#C/C(=C\c1ccc[nH]1)c1ccc(Br)cc1 | 0.84 µM | 42% | 
N#C/C(=C\c1cc(Br)c[nH]1)c1ccc(F)cc1 | 17 µM | 15% | 
N#C/C(=C\c1cc(Br)c[nH]1)c1ccc(Cl)c(Cl)c1 | 7.3 µM | 19% | 
N#C/C(=C\c1ccc[nH]1)c1c(F)cccc1F | 52 µM | 17% | 
N#C/C(=C\c1ccc[nH]1)c1cccc(Cl)c1 | 3.3 µM | 28% | 
N#C/C(=C\c1ccc[nH]1)c1ccc([N+](=O)[O-])cc1 | >63 µM | 6% | 
N#C/C(=C\c1cc(Br)c[nH]1)c1ccc(Cl)cc1 | 1.5 µM | 23% | 
N#C/C(=C\c1ccc[nH]1)c1ccccc1-c1ccccc1 |  | 2% | 

Compound | LD99 (Haemonchus contortus [1]) | Activity (Ctenocephalides felis [2]) | further results
N#CC(C#N)=Cc1cc(Cl)c(Cl)[nH]1 | 1.8 µM |  | LD99 [5]: 9 µM; LD99 (Haemonchus contortus [6]): 2.2 µM; LD99 (Haemonchus contortus [7]): 2.2 µM; Activity (Saccharomyces cerevisiae): inactive; Activity (Ctenocephalides felis [3]): inactive; LD99 (Haemonchus contortus [8]): 2.2 µM; LD99 [9]: 2.2 µM; LD99 [10]: 13 µM; LD99 (Bacillus subtilis): 1.7 µM
COc1ccccc1/C(C#N)=C/c1ccc[nH]1 |  | 9% | 
N#C/C(=C\c1ccc[nH]1)c1ccc(F)c(F)c1 | 7.6 µM | 17% | 
c1ccc([C@H]2CN3CCSC3=N2)cc1 [LEVAMISOLE] | 0.66 µM |  | 
N#C/C(=C\c1cc(Br)c[nH]1)c1cccc(C(F)(F)F)c1 | 9.5 µM |  | 
N#C/C(=C\c1ccc[nH]1)c1ccc(F)c(Cl)c1 | 5.1 µM | 5% | 
N#Cc1nn(-c2c(Cl)cc(C(F)(F)F)cc2Cl)c(N)c1[S+]([O-])C(F)(F)F (stereo unspecified) [FIPRONIL] |  |  | LC50 (Ctenocephalides felis [3]): 0.018 ug/sq.cm
IVERMECTIN | 0.0057 µM |  | 
CCC(=O)n1cccc1/C=C(\C#N)c1ccc(Cl)cc1 | 1.3 µM | 12% | 
N#C/C(=C\c1ccc[nH]1)c1cccc(Oc2ccccc2)c1 | 11 µM | 10% | 
Cc1cccc(/C(C#N)=C/c2ccc[nH]2)c1 | 6 µM | 42% | 
N#C/C(=C\c1ccc[nH]1)c1ccccc1Br | 12 µM | 30% | 
COC(=O)n1cccc1/C=C(\C#N)c1ccc(Cl)cc1 | 4.4 µM | 16% | 
N#C/C(=C\c1ccc[nH]1)c1cccc(Br)c1 | 3.4 µM | 24% | 
N#C/C(=C\c1ccc[nH]1)c1cccc(F)c1 | 8 µM | 78% | LC50 (Ctenocephalides felis [3]): 0.78 ug/sq.cm
Cc1ccc(/C(C#N)=C/c2ccc[nH]2)c(C)c1 |  | 44% | 
Cn1cccc1/C=C(\C#N)c1ccc(Cl)cc1 | 7.8 µM |  | Activity (Ctenocephalides felis [4]): 13%
N#C/C(=C\c1ccc[nH]1)c1ccc(F)cc1Cl | 12 µM | 30% | 
N#C/C(=C\c1cccn1C(=O)c1ccccc1)c1ccc(Cl)cc1 | 3.8 µM | 6% | 
CCN(CC)C(=O)n1cccc1/C=C(\C#N)c1ccc(Cl)cc1 | 11 µM | 8% | 
